# TRPC4 act: opens the mouse TRPC4 cation channel; HEK293 TRPC4beta/mu-opioid, Fluo4 calcium fluorescence; active compounds read high; B-score at 10 µM; 310,000 tested, 0.49% active; AID 2237;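 active = B-score above 5 SD of library B-scores, and initial fluorescence ratio not above library mean plus 5 SD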;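 also: positive B-score marks a calcium rise read as TRPC4 activation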
#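 Material: HEK293 stable line with TRPC4beta plus mu-opioid receptor; technique: Fluo4 calcium-sensitive dye fluorescence, kinetic, 1 Hz baseline; timing: Fluo4 dye loading 45 min at room temperature, 110 s recording; controls: assay buffer as low control, maximal DAMGO as high control; read-out: integrated baseline-normalised fluorescence ratio, converted to per-well B score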
# TRPC6 inhibitor: inhibitors of mouse TRPC6 channel. Q61143. HEK293-TRPC6, membrane potential dye, ACh-evoked depolarization; active compounds read low. B-score at 10 µM. 310,000 tested, 1.1% active;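 active = B-score under library mean minus 3 SD, initial fluorescence not abnormally high, positive integrated signal ratio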;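 also: B-score derived from integrated fluorescence ratio over the kinetic read; more negative B-score means stronger inhibition of depolarization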
# TRPC4 block: TRPC4 (mouse) channel inhibition. B-score at 10 µM. 300,000 tested, 0.39% active. AID 2247. Q9QUQ5. HEK293 TRPC4beta/mu-opioid, DAMGO-evoked Fluo4 calcium flux; active compounds read low;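 active = B-score over 3 SD under the library average, no early fluorescence shift, positive overall ratio signal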
#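 System: stable TRPC4beta/mu-opioid receptor HEK293 cells; Dosing: single-point compound dosing; Measured by: Fluo4 Ca2+ flux fluorescence; Read-out basis: per-well B score of integrated baseline-normalized Fluo4 ratio.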
# Kir21 inh: inhibitors of mouse Kir2.1 inward-rectifier potassium channel; P35561; AID 1672; 310,000 tested, 0.85% active; B-score at 10 µM; HEK293-Kir2.1, FluxOR thallium flux fluorescence; active compounds read low;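 active = fluorescence ratio B-score at or below minus 3 SD of library scores, with starting-brightness B-score within 2 SD, cut at about -4.2 in these data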;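 also: channel flux triggered by added potassium and thallium sulfate stimulus; B-score of peak minus minimum fluorescence over baseline after thallium stimulus; more negative B-score means stronger Kir2.1 block with less thallium influx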
# Target sequence (P35561 whole entry, looked up): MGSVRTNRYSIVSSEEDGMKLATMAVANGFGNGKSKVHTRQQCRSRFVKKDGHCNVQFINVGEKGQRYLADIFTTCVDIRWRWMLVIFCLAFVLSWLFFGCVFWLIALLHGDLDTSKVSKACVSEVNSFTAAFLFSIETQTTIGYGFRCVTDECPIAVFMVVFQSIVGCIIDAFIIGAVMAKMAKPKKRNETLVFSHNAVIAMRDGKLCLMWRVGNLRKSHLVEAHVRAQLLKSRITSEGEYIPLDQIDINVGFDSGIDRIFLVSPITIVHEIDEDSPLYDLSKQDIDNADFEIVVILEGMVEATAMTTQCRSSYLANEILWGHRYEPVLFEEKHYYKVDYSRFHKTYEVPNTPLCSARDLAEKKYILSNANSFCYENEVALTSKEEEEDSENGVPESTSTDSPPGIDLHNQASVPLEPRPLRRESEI
# TRPC6 activator: activates the mouse TRPC6 cation channel. HEK293-TRPC6 membrane potential dye fluorescence; active compounds read high. B-score at 10 µM. 310,000 tested, 0.13% active. AID 2550;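 active = B-score of the integrated fluorescence ratio above library mean plus 3 SD, and starting fluorescence ratio within library mean plus 5 SD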;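 also: higher score means more depolarization so channel activation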
# TRPC4 potent: allosteric potentiators of mouse TRPC4 channel | HEK293 TRPC4beta/mu-opioid, DAMGO EC20, Fluo-4 Ca2+ flux; active compounds read high | 310,000 tested, 0.42% active | B-score at 10 µM;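 active = B-score of calcium response area above 5 SD of library B-scores, with initial fluorescence ratio within 5 SD of library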;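 also: B-score of integrated fluorescence ratio over time as area under calcium response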
# TRPC4 spec 2: second check of whether TRPC6 inhibitors also affect mouse TRPC4. shares compounds with TRPC6 inhibitor. HEK293 TRPC4/MOR, membrane potential dye fluorescence; channel activated by saturating DAMGO dose. inhibition, % at 10 µM. 920 tested, 42% active. AID 2776;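 active = compounds whose fluorescence signal differed from control wells by over 3 SD, either direction, in both duplicate plates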
# TRPC4 spec: selectivity of TRPC6 inhibitors: effect on mouse TRPC4. shares compounds with TRPC6 inhibitor. HEK293 TRPC4/mu-opioid, membrane potential fluorescence. 920 tested, 61% active. activity change, negative = inhibition, % at 10 µM;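 active = rise or fall in signal beyond 3 SD of buffer-only wells in both replicate plates, either sign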;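 also: integrated kinetic ratio of fluorescence range over baseline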
# HEK293 MPD ctr 2-1: second check of TRPC6 inhibitor effects in parental HEK293 cells. shares compounds with TRPC6 inhibitor. parental HEK293 membrane potential dye fluorescence; maximal acetylcholine challenge after compound addition. AID 2779. 920 tested, 31% active. signal change vs control, % at 10 µM;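 active = membrane potential signal moving either way by over 3 SD of the maximum-effect control, in both duplicate plates, meaning non-specific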
# HEK293 MPD ctr-1: parental HEK293 nonspecific activity of TRPC6 inhibitors. 920 tested, 60% active. shares compounds with TRPC6 inhibitor. membrane potential signal change, % at 10 µM. parental HEK293 membrane potential dye fluorescence;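 active = membrane potential signal shifting up or down by more than 3 SD of buffer-only wells, on both duplicate plates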
# HEK293 MPD ctr-2: parental HEK293 nonspecific activity of TRPC6 modulators; membrane potential signal change, % at 10 µM; 2,400 tested, 51% active; AID 488924; membrane potential dye fluorescence; shares compounds with TRPC6 inhibitor;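 active = membrane potential signal moves up or down beyond 5 SD from buffer-only wells, on both duplicate plates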
# HEK293 MPD ctr 2-2: second counter-screen for TRPC6 modulators: effect in parental HEK293 cells; shares compounds with TRPC6 inhibitor; membrane potential dye fluorescence; after compound, maximal acetylcholine stimulation; inhibition, % at 10 µM; 2,400 tested, 14% active;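 active = membrane potential signal drops by more than 5 SD from the mean control signal, in both duplicate plates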;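 also: plate controls were acetylcholine ECmax control wells for no effect and buffer only wells for full effect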
# TRPC4/MOR mod: mouse TRPC4 off-target activity of TRPC6 modulators; 2,400 tested, 69% active; shares compounds with TRPC6 inhibitor; percent change from control (negative = decrease, positive = increase), % at 10 µM; HEK293 TRPC4/mu-opioid, membrane potential fluorescence; AID 488927;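 active = membrane potential signal moved up or down beyond 5 SD of buffer control wells, in both duplicate plates, actives on both sides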;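 also: plate controls were assay buffer wells for no effect and DAMGO maximal-effect wells for full effect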
# TRPC4 ctr inh 2: mouse TRPC4 off-target activity of TRPC6 modulators, second screen; shares compounds with TRPC6 inhibitor; HEK293 TRPC4/mu-opioid, membrane potential dye fluorescence; stimulated with maximal-effect DAMGO; inhibition, % at 10 µM; 2,400 tested, 55% active;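 active = drop in membrane potential signal beyond 5 SD of the control wells in both duplicate plates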;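 also: TRPC4 counter screen for TRPC6 hits run under conditions tuned for TRPC6 not TRPC4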
# TRPC6 block conf: mouse TRPC6 inhibitor confirmation | shares compounds with TRPC6 inhibitor | HEK293-TRPC6, membrane potential dye, ACh-evoked depolarization | inhibition, % at 10 µM | 3,300 tested, 43% active | AID 488960;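 active = fluorescence ratio falls more than 5 SD below the full-stimulation control mean, in both duplicate runs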;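 also: integrated fluorescence ratio of peak minus minimum over baseline after agonist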
# TRPC6 act confirm: mouse TRPC6 activator confirmation; shares compounds with TRPC6 inhibitor; HEK293-TRPC6 membrane potential dye fluorescence, FDSS; activation, % at 10 µM; 2,800 tested, 11% active; AID 488961;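 active = ratio signal rise beyond 5 SD above unstimulated control wells' mean, seen in both duplicate runs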;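 also: plate controls were buffer EC0 wells for no effect and acetylcholine ECmax response for full effect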
# * = called active by the depositor; i = inactive; . = no result shown. A selection: hits, their analogues and other compounds. The true share with any hit is near 3%.
SMILES,TRPC4 act,TRPC6 inhibitor,TRPC4 block,Kir21 inh,TRPC6 activator,TRPC4 potent,HEK293 MPD ctr-2,HEK293 MPD ctr 2-2,TRPC4/MOR mod,TRPC4 ctr inh 2,TRPC6 block conf,TRPC6 act confirm,others
O=C(c1cccc(F)c1)N1CCN(S(=O)(=O)c2ccc(C(F)(F)F)cc2)CC1,i,-12*,.,0.07,14*,i,i,i,i,i,62%*,72%*,
COCCNC(=O)/C(C#N)=C/c1c(N2CCN(C)CC2)nc2c(C)cccn2c1=O,i,i,i,0,i,i,.,.,.,.,.,.,
COc1ccc(-c2noc(CN3CCN(C(=O)c4cccs4)CC3)n2)c(OC)c1OC,i,i,i,1.3,i,i,.,.,.,.,.,.,
O=C1C2CSCN2C(=O)CN1CCCN1CCN(C(c2ccccc2)c2ccccc2)CC1 (stereo not drawn),i,-5.3*,i,-0.26,i,i,82%*,i,11%*,39%*,45%*,.,
Cc1cc(C)c2cc(C(=O)N3CCN(c4ncccc4C(F)(F)F)CC3)[nH]c2c1,i,i,i,1.1,i,i,.,.,.,.,.,.,
O=C(NC(=S)N1CCOCC1)c1cc2ccccc2o1,i,i,i,-0.2,i,i,.,.,.,.,.,.,
CCOC(=O)N1CCC(N2CCN(C3CCCC3)C(CCO)C2)CC1 (stereo not drawn),i,-8.2*,i,1.4,i,i,.,.,.,.,i,i,TRPC4 spec 2=i;TRPC4 spec=i;HEK293 MPD ctr 2-1=i;HEK293 MPD ctr-1=i
COc1cccc(Nc2nc(NCCO)c3ccccc3n2)c1,i,-11*,i,-1.8,i,i,.,.,.,.,90%*,i,TRPC4 spec 2=40%*;TRPC4 spec=-22%*;HEK293 MPD ctr 2-1=27%*;HEK293 MPD ctr-1=-237%*
O=C(Cn1c(=O)oc2cc(S(=O)(=O)NCc3ccccc3)ccc21)N1CCCC1,i,i,i,-0.75,i,i,.,.,.,.,.,.,
CCCN(S(=O)(=O)c1ccccc1F)S(=O)(=O)c1ccccc1Br,i,i,i,0,i,i,.,.,.,.,.,.,
O=C(c1ccco1)N1CCc2[nH]nc(-c3ccccc3)c2C1,i,i,i,1.8,i,i,.,.,.,.,.,.,
COc1ccc(CCNC(=O)c2cc3c(=O)n4ccccc4nc3n(CCN3CCOCC3)c2=N)cc1,i,-5.7*,i,-0.83,i,i,i,i,74%*,86%*,i,i,
